# Measured values: ChEMBL document CHEMBL4513216, “Probing the Open Global Health Chemical Diversity Library for Multistage-Active Starting Points for Next-Generation Antimalarials” (ACS Infect Dis, 2020)
# Assay: Toxicity liver stage against HepG2, at 10uM
# Assay type: cell-based
# Parameters: test concentration 10 uM, cell line HepG2-A16-CD81EGFP
# Conditions: human, HepG2-A16-CD81EGFP cells; read-out: INHIBITION
# Summary of the method: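 Uninfected HepG2-A16-CD81EGFP cells, 3 × 10^3 per well, 1536-well, plated on prespotted compound at 10 μM final, parasite-free screening media added to match infected plates; puromycin 10 μM positive, DMSO 0.5% negative; run in parallel with 48 h PbLuc assay at 37 °C, 5% CO2; viability by CellTiter-Glo luminescence, normalized to controls.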
row,SMILES,cytotoxicity at 10 µM
1,COc1ccc(C(=O)N2C[C@@H](O)[C@H](NCc3cnc(C)cn3)C2)cc1,3.34%
2,COc1ccccc1N1CCN(Cc2nc(C)c(C)o2)CC1,13.4%
3,Cc1nnc(NCc2ccc(N3CCC(CO)CC3)cc2)c(C#N)c1C,-2.83%
4,CCOc1ccc(Cl)c(C(=O)NC(C)C(N)=O)n1 (stereo unspecified),7.53%
5,CN(CCOc1ccc(F)cc1)S(=O)(=O)c1cnn(C)c1,-3.23%
6,CCN1CCCC(NC(=O)CCn2c(C(F)F)cc3cccnc32)C1 (stereo unspecified),-0.212%
7,Cc1cnn(CC2CCN(c3cc(C(C)C)nc4ccnn34)CC2)c1,-10.5%
8,CNC(=O)Cc1ccc(-n2ccnc2-c2ccc(C(=O)O)s2)cc1,-1.53%
9,CC(C(=O)N(C)Cc1noc(C2CCC2)n1)N1CCc2ccccc2C1 (stereo unspecified),-79.1%
10,COc1ncccc1C(=O)N1CCCC(c2cc(C)[nH]n2)C1 (stereo unspecified),-7.49%
11,Cc1ccc(F)c2c1N(C(=O)c1cn(CC(=O)N(C)C)nn1)CCC2,-9.17%
12,CCc1ccc(C(=O)N2CCC(c3nncn3CC)CC2)s1,-15.4%
13,COc1ccc(OCCc2cc(C3CCN(CC(C)C)C3)n[nH]2)cc1 (stereo unspecified),1.97%
14,Cc1nn(C)c(N(C)C)c1CNC(C)COc1ccc(F)cc1 (stereo unspecified),-4.38%
15,CN1CCCCC1c1nc(Cc2cccc(F)c2)no1 (stereo unspecified),-161%
16,O=C(c1cnc2c(c1)CCC2)N1CCCC(CO)(CC2CC2)C1 (stereo unspecified),-42.1%
17,CCN(CC)C(=O)C1(NCc2nc(C)c(C)o2)CCCCC1,2.5%
18,Cc1cc(C(=O)N2CCCC(n3cncn3)C2)on1 (stereo unspecified),-22.5%
19,COCCN1CCC(CN(CC2CCCO2)C(=O)CNC(C)=O)CC1 (stereo unspecified),1.48%
20,CNC(=O)CCc1cc(C)nc(C2CCN(c3ccccc3)CC2)c1,3.56%
21,Cn1ccnc1C(=O)N1CCC2(CCN2Cc2ccc(F)cc2)C1 (stereo unspecified),-97%
22,CC(NC(=O)NC1CCN(Cc2ccncc2)CC1)c1ccccc1F (stereo unspecified),-17.8%
23,CC1CCN(C(=O)[C@@H]2C[C@@H]3CCN(CC4CCOCC4)C[C@@H]3O2)CC1,7.13%

row,SMILES,cytotoxicity at 10 µM
1,Cc1cnn(CC2CCN(CC(O)c3ccc(F)cc3)CC2)c1 (stereo unspecified),-0.237%
2,Cc1c(C(N)=O)sc2nc(C(F)(F)F)ccc12,-3.33%
3,COc1ccc(C2=CCN(C(=O)CN(C)Cc3ccco3)CC2)cc1,-6.16%
4,CNS(=O)(=O)c1cccc(CNCc2ccsc2)c1,-2.54%
5,Cc1ccc(-c2cnc(CCC(=O)NCCN3CCOCC3)o2)cc1C,7.36%
6,O=C1NCCCCC1NC(=O)C1(c2cccc(C(F)(F)F)c2)CC1 (stereo unspecified),-5.67%
7,Cc1cc(C2CCCN2Cc2ccn(C)c(=O)c2)on1 (stereo unspecified),-6.04%
8,O=C(NC[C@H]1OC[C@@H](NCc2ccccc2)[C@@H]1O)Nc1ccccc1,1.97%
9,CC(=O)N1CCN(c2ccccc2CNc2ccc3[nH]ncc3c2)CC1,9.17%
10,Cc1cc(C2CCC2)nc(N(C)Cc2cc(-c3ccccn3)no2)n1,21.2%
11,CNC(=O)CN1CCC(NC(=O)C(C)Oc2ccccc2C#N)CC1 (stereo unspecified),1.97%
12,O=C(Cc1ccccc1C(F)(F)F)N1CCC2(CC1)OCCCC2O (stereo unspecified),-2.62%
13,CC(C)n1ccnc1C1CCN(Cc2ccc(Cl)s2)CC1,-7.09%
14,O=C(Nc1ccc(Br)cc1F)c1ccc(N2CCOCC2)nn1,22.4%
15,Cn1cc(CN2CCCn3cnc(COCc4ccco4)c3C2)cn1,7.61%
16,O=C(NC1CC1)c1cc(NC(=O)N2CCSCC2)ccc1Cl,-22.5%
17,CN1C(=O)[C@@H]2CC[C@H]1CN(C(=O)c1csc(Cc3ccccc3)n1)C2,3.75%
18,CCn1ncc2c1CN(C(=O)c1cc(C)oc1C)CC2COC (stereo unspecified),13%
19,Cc1cn2nc(N3CCCCC3Cn3cccn3)sc2n1 (stereo unspecified),-1.14%
20,Cn1cc(CN2CCC(c3ncc(Cl)cc3S(C)(=O)=O)CC2)cn1,-0.83%
21,Cc1cnn(CCCn2c(C)cc(C(F)(F)F)cc2=O)c1,0.529%
22,COCCN1C(=O)CCC12CCC(NCc1cccnc1OC)CC2 (stereo unspecified),8.64%
23,CCn1nc2c(cc1=O)CN(CC(=O)Nc1nncs1)CC2,-0.284%

row,SMILES,cytotoxicity at 10 µM
1,COCc1nccc(C2CCCN(Cc3ccc(C#N)cc3F)C2)n1 (stereo unspecified),27.3%
2,Cc1cc(C2CCCN(CC(=O)N3CCc4ccccc43)C2)n[nH]1 (stereo unspecified),2.01%
3,CC(C)NC(=O)N1CCCC2(CCN(c3ccsc3)C2=O)C1 (stereo unspecified),-0.42%
4,COCC(=O)N1CCO[C@H]2[C@H](OC)CC[C@@H]21,6.61%
5,O=S(=O)(Cc1c(F)cccc1Cl)Cc1nnnn1C1CC1,-5.19%
6,O=C1NCC2=Nc3ccccc3NC(c3ccccc3)C12 (stereo unspecified),1.14%
7,COc1cccc(Oc2nc(C)c(C(=O)O)s2)c1OC,1.96%
8,COc1cc(NCc2ccc(Cl)cc2)c(-c2nn[nH]n2)cc1OC,10.1%
9,COc1cccc2c(=O)n(Cc3nc(C)cc(O)n3)cnc12,9.49%
10,COc1cccc(NC(=O)c2nc3ccccc3n(C)c2=O)c1,4.47%
11,O=C(C1CNCCN1C(=O)CCOc1ccccc1)N1CCCC1 (stereo unspecified),-7.42%
12,CCn1ncnc1CN1CCOC(Cc2cccc3ccccc23)C1 (stereo unspecified),2.53%
13,Cc1ccc2cc(C(=O)N3CCS(=O)(=O)CC3)[nH]c2c1,-56.3%
14,COCC1CC2(CCN(CC3CC3)CC2)CN1c1ncccn1 (stereo unspecified),14.1%
15,Cc1ccc(CC2CCCN(S(C)(=O)=O)C2)nc1 (stereo unspecified),-8.58%
16,CC(=O)N1CCOC(CNC(=O)c2cccc(CCC(C)(C)O)c2)C1 (stereo unspecified),0.303%
17,CN(C)C(=O)CN1CCCC2(CCN(c3ccc(C#N)cn3)C2)C1 (stereo unspecified),4.01%
18,CCN1CC(C(=O)NCc2ccccc2-n2cccn2)CC1=O (stereo unspecified),3.2%
19,CCN(CC1CCOC1)C(=O)c1cnc2onc(C)c2c1 (stereo unspecified),-10.4%
20,Cc1noc([C@@H]2CCO[C@@H]3CCN(Cc4ccc(C)s4)C[C@@H]32)n1,-77.6%
21,Cn1nnnc1SC1CCCN(c2ccccc2Cl)C1=O (stereo unspecified),3.71%
22,CC(Nc1cccc(F)c1C#N)c1cccc(S(N)(=O)=O)c1 (stereo unspecified),12.8%
23,COc1ncc(-c2ccc(O)cc2)c(OC)n1,-2.42%

row,SMILES,cytotoxicity at 10 µM
1,CC(C)c1n[nH]c(C2CN(C(=O)c3cn4ccccc4n3)CCO2)n1 (stereo unspecified),0.153%
2,CC(C)N1C[C@@H](CO)[C@H](c2ccccc2)S1(=O)=O,-1.94%
3,CC(C)n1cnnc1CN(C)C(=O)c1ccccc1N1CCOCC1,1.47%
4,CN1CCN(C)C(CNC(=O)N(C)Cc2ccccc2Cl)C1 (stereo unspecified),0.339%
5,CC1CCCN1Cc1ccccc1-c1nc(C(C)(C)C)cc(=O)[nH]1 (stereo unspecified),11.4%
6,Cc1ccc(C)c(OCCNC(=O)[C@@H]2CCCCN2)c1,0.997%
7,CC(=O)Nc1nc(CN2CCCCC2Cn2cncn2)cs1 (stereo unspecified),1.12%
8,CC(C)CNC(=O)N1CCC2(CC1)OC(C(N)=O)Cn1ccnc12 (stereo unspecified),-103%
9,CN(C)C(CNC(=O)N(Cc1ccco1)C1CC1)c1cccs1 (stereo unspecified),3.06%
10,O=C1COC2(CCN(C(=O)c3cnccn3)CC2)CN1CC1CC1,-16%
11,O=C(CCOc1cccc(F)c1)N1CCCC1Cn1cccn1 (stereo unspecified),-5.7%
12,CCn1ncc2c1C(COCC1CC1)N(Cc1nccs1)CC2 (stereo unspecified),10.6%
13,CC(=O)N1CCCC2(CN(Cc3ccccc3C(F)(F)F)CCO2)C1 (stereo unspecified),7.28%
14,CC(CNC(=O)NCc1ccsc1)CC1(C)OCCO1 (stereo unspecified),1.24%
15,COCCn1cc(NC(=O)NC(C)c2ccc(Cl)s2)cn1 (stereo unspecified),7.25%
16,O=S(=O)(NCCN1CCOCC1)c1cncc(Cl)c1,2.77%
17,Nc1ncccc1CN1C[C@H]2CC[C@@H](C1)N(CC1CC1)C2=O,-0.956%
18,Cn1c(C(N)=O)ccc1-c1ccccc1,3.18%
19,Cc1ccc(CNC(=O)CCN2CCOC(C(F)(F)F)C2)cc1 (stereo unspecified),3.71%
20,c1cnc(NCC2Cn3nnc(-c4ccoc4)c3CO2)nc1 (stereo unspecified),-76.1%
21,CCOc1ccc(C(=O)CCC(=O)NCCc2nncn2CC)cc1C,-10.7%
22,CCN(C(C)=O)C(c1cccnc1)c1cc(C)cc(C)c1 (stereo unspecified),6.72%
23,O=S(=O)(C1CC1)N1CCO[C@H]2[C@H](Oc3cccnc3)CC[C@@H]21,-0.24%

row,SMILES,cytotoxicity at 10 µM
1,CC(=O)NCc1nc(Cc2cccc(Cl)c2)nn1C1CCN(C)CC1,-1.12%
2,CCN(CCNS(=O)(=O)N1CCOCC1)C(=O)OC(C)(C)C,19.9%
3,NC(=O)C1(c2cnccn2)CCCN1C(=O)Cc1ccsc1 (stereo unspecified),1.54%
4,COCC(=O)N1CCOC(c2cccc(-c3cncnc3)n2)C1 (stereo unspecified),0.109%
5,CC1(C)CN(S(=O)(=O)N2CCOCC2)CC1c1ccccc1 (stereo unspecified),1.69%
6,O=C(c1ccc(NCc2cccc(F)c2)cc1)N1CCC(CO)CC1,6.21%
7,Cc1nnc(SCc2ccccn2)s1,-9.13%
8,CC(C)c1nc(/C=C/c2cnn(-c3ccccc3)c2)ncc1C(=O)O,-11.3%
9,CCN1CC2(CC1=O)CN(C(=O)C(C)C)CCN(S(=O)(=O)CC)C2 (stereo unspecified),16%
10,CNc1ncccc1CN1CCN(C(C)=O)CC(C(N)=O)C1 (stereo unspecified),2.31%
11,CCOc1ccc(Cl)c(C(=O)N2CCCC(c3ccn[nH]3)C2)n1 (stereo unspecified),1.58%
12,Cc1occc1C(=O)N1C[C@H]2CCCC(OCc3cccnc3)[C@H]2C1 (stereo partly specified),2.72%
13,CN(C)C(=O)C1CN(c2ncccn2)CCN1C (stereo unspecified),-0.419%
14,Cn1c(C(=O)N2CCOCC2)nc2c1CCN(c1ncccn1)C2,1.7%
15,CNC(=O)NCC1CCC2(CCN(C(=O)c3cccnc3)CC2)CO1 (stereo unspecified),-94.9%
16,CC(=O)N1CCC2(C1)C(=O)N(CC1CC1)c1ccccc12 (stereo unspecified),2.26%
17,CCN(CC)c1ccc(C(=O)N(C)Cc2c(C)noc2C)cn1,-5.38%
18,COc1ccc2nc(CCNC(=O)c3cc(CC(C)C)no3)[nH]c2c1,0.808%
19,CCO[C@H]1C[C@@H](O)C12CCN(C1CCN(c3ccccc3C)CC1)CC2,9.9%
